Experimental data taken from ChEMBL document CHEMBL1144211, “Overcoming hERG issues for brain-penetrating cathepsin S inhibitors: 2-cyanopyrimidines. Part 2” (Bioorg Med Chem Lett, 2008).

How the values were obtained:
Type in all cases: ADME, organism-based
[1] = Drug level in Sprague-Dawley rat brain at 10 mg/kg, po after 1 hr; parameters: dose 10 mg/kg, route oral; settings: read-out: Drug uptake
Outline: (§1)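 Sprague–Dawley rats received a single oral dose of 10 mg/kg. Plasma and brain concentrations (nM) were measured at 1 h and 3 h after dosing. Values are means of n = 3.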

[2] = Plasma concentration in Sprague-Dawley rat at 10 mg/kg, po after 3 hrs; parameters: dose 10 mg/kg, route oral; outline: as §1
[3] = Plasma concentration in Sprague-Dawley rat at 10 mg/kg, po after 1 hr; parameters: dose 10 mg/kg, route oral; outline: as §1
[4] = Drug level in Sprague-Dawley rat brain at 10 mg/kg, po after 3 hrs; parameters: dose 10 mg/kg, route oral; settings: read-out: Drug uptake; outline: as §1
[5] = Plasma clearance in Sprague-Dawley rat at 1 mg/kg, iv or 10 mg/kg, po
[6] = Cmax in Sprague-Dawley rat at 10 mg/kg, po; parameters: dose 10 mg/kg, route oral; settings: in vivo
Outline: (§2)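 PK parameters in male Sprague–Dawley rats after intravenous dosing at 1 mg/kg and after oral dosing. Parameters derived were Vdss, apparent half-life, oral Cmax and estimated bioavailability.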

[7] = Half life in Sprague-Dawley rat at 1 mg/kg, iv; parameters: dose 1 mg/kg, route intravenous; settings: in vivo; outline: as §2
[8] = Oral bioavailability in Sprague-Dawley rat at 10 mg/kg; settings: in vivo; outline: as §2
[9] = AUC in Sprague-Dawley rat at 10 mg/kg, po; parameters: dose 10 mg/kg, route oral; settings: plasma
[10] = Volume of distribution at steady state in Sprague-Dawley rat at 1 mg/kg, iv; parameters: dose 1 mg/kg, route intravenous; settings: in vivo, read-out: Vdss; outline: as §2

concentration at 1 h [1] [nM]	concentration at 3 h [2] [nM]	concentration at 1 h [3] [nM]	concentration at 3 h [4] [nM]	clearance [5] [mL/min/kg]	Cmax [6] [nM]	half-life [7] [min]	bioavailability [8] [%]	AUC [9] [µM·h]	Vd [10] [L/kg]	SMILES
< 13	61	28	< 13							CNC(=O)c1c(NCC2CCC3(CCC3)CC2)nc(C#N)nc1OCC1CCNCC1
692	170	283	849	25	907	90	14	2.5	1.2	CNC(=O)c1c(NCC2CCC3(CCC3)CC2)nc(C#N)nc1OCCO
67	381	191	455	10	298	708	24	8.08	9.3	CNC(=O)c1c(NCC2CCC3(CCC3)CC2)nc(C#N)nc1OCC1CCN(C(C)C)CC1
	287		164							CNC(=O)c1c(NCC2CCC3(CCC3)CC2)nc(C#N)nc1OC1CC(C)(C)NC(C)(C)C1
27	80	169	< 13							CNC(=O)c1c(NCC2CCC3(CCC3)CC2)nc(C#N)nc1OCC1CCN(C(C)=O)CC1
124	308	346	718	18.3	461	402	40	8.24	9.8	CNC(=O)c1c(NCC2CCC3(CCC3)CC2)nc(C#N)nc1OCC1CCN(C)CC1
